Laboratory results published in ChEMBL document CHEMBL1144979, “Combinatorial modification of natural products: synthesis and in vitro analysis of derivatives of thiazole peptide antibiotic GE2270 A: A-ring modifications” (Bioorg Med Chem Lett, 2003).
Converted amounts (≈) assume the structure as drawn.

What was measured:
Enterococcus faecium = assay: In vitro antibacterial activity against Vancomycin-susceptible Enterococcus faecium BM4147.1; assay type: functional
Outline: (§1)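 MICs by NCCLS broth dilution guidelines, modified by adding 0.02% bovine serum albumin to the growth medium; purified, resynthesized compounds tested against the expanded bacterial panel.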

Escherichia coli = assay: In vitro antibacterial activity against Escherichia coli (A G100B); assay type: functional; outline: as §1
Enterococcus faecalis [1] = assay: In vitro antibacterial activity against Vancomycin-resistant Enterococcus faecalis ATCC 51299; assay type: functional
Haemophilus influenzae [2] = assay: In vitro antibacterial activity against Haemophilus influenzae (acr, LS-2); assay type: functional; outline: as §1
Staphylococcus aureus [3] = assay: In vitro antibacterial activity against methicillin sensitive Staphylococcus aureus ATCC 25923; assay type: functional; outline: as §1
[4] = test system: Staphylococcus epidermidis; assay: In vitro antibacterial activity against Staphylococcus epidermidis (ATCC 12228); assay type: functional; outline: as §1
Haemophilus influenzae [5] = assay: In vitro antibacterial activity against Haemophilus influenzae (ATTC31517); assay type: functional; outline: as §1
Staphylococcus aureus [6] = assay: In vitro antibacterial activity against methicillin resistant Staphylococcus aureus (MRSA) ATCC 33591; assay type: functional
Streptococcus pyogenes = assay: In vitro antibacterial activity against Streptococcus pyogenes (ATTC19615); assay type: functional; outline: as §1
Streptococcus pneumoniae = assay: In vitro antibacterial activity against Streptococcus pneumoniae (ATTC49619); assay type: functional; outline: as §1
Enterococcus faecalis [7] = assay: In vitro antibacterial activity against Vancomycin-resistant Enterococcus faecalis (ATTC51299)
[8] = Inhibitory activity against elongation factor Tu (EF-Tu); assay type: functional, Bacteria

SMILES | MIC (Enterococcus faecium) [µg/mL] | MIC (Escherichia coli) [µg/mL] | MIC (Enterococcus faecalis [1]) [µg/mL] | MIC (Haemophilus influenzae [2]) [µg/mL] | MIC (Staphylococcus aureus [3]) [µg/mL] | MIC [4] [µg/mL] | MIC (Haemophilus influenzae [5]) [µg/mL] | MIC (Staphylococcus aureus [6]) [µg/mL] | MIC (Streptococcus pyogenes) [µg/mL] | MIC (Streptococcus pneumoniae) [µg/mL] | MIC (Enterococcus faecalis [7]) [µg/mL] | IC50 [8] [nM]
CNC(=O)C[C@@H]1NC(=O)c2csc(n2)-c2ccc(-c3nc(COC(=O)N[C@@H](C)C(=O)O)cs3)nc2-c2csc(n2)-c2csc(n2)C(C(O)c2ccccc2)NC(=O)CNC(=O)c2nc(sc2COC)[C@H](C(C)C)NC(=O)c2nc1sc2C (stereo partly specified) | 0.25 (≈ 0.204 µM) | > 16 | 0.5 (≈ 0.408 µM) | 1 (≈ 0.815 µM) | 1 (≈ 0.815 µM) | 2 (≈ 1.63 µM) | 16 (≈ 13 µM) | 0.5 (≈ 0.408 µM) | 8 (≈ 6.52 µM) | 4 (≈ 3.26 µM) |  | 
CNC(=O)C[C@@H]1NC(=O)c2csc(n2)-c2ccc(-c3nc(COC(=O)NCCCCC(=O)O)cs3)nc2-c2csc(n2)-c2csc(n2)C(C(O)c2ccccc2)NC(=O)CNC(=O)c2nc(sc2COC)[C@H](C(C)C)NC(=O)c2nc1sc2C (stereo partly specified) | 0.125 (≈ 0.0996 µM) | > 16 | 0.5 (≈ 0.399 µM) | 2 (≈ 1.59 µM) | 0.5 (≈ 0.399 µM) | 0.5 (≈ 0.399 µM) | 8 (≈ 6.38 µM) | 0.25 (≈ 0.199 µM) | 4 (≈ 3.19 µM) | 2 (≈ 1.59 µM) |  | 
CNC(=O)C[C@@H]1NC(=O)c2csc(n2)-c2ccc(-c3nc(COC(=O)NCCCC(=O)O)cs3)nc2-c2csc(n2)-c2csc(n2)C(C(O)c2ccccc2)NC(=O)CNC(=O)c2nc(sc2COC)[C@H](C(C)C)NC(=O)c2nc1sc2C (stereo partly specified) | 0.06 (≈ 0.0484 µM) | > 16 | 0.125 (≈ 0.101 µM) | 4 (≈ 3.22 µM) | 0.25 (≈ 0.202 µM) | 0.25 (≈ 0.202 µM) | 16 (≈ 12.9 µM) | 0.125 (≈ 0.101 µM) | 8 (≈ 6.45 µM) | 2 (≈ 1.61 µM) |  | 
CNC(=O)C[C@@H]1NC(=O)c2csc(n2)-c2ccc(-c3nc(C4=N[C@H](C(=O)N5CCC[C@H]5C(N)=O)CO4)cs3)nc2-c2csc(n2)-c2csc(n2)C(C(O)c2ccccc2)NC(=O)CNC(=O)c2nc(sc2COC)[C@H](C(C)C)NC(=O)c2nc1sc2C (stereo partly specified) | 0.015 (≈ 0.0116 µM) | > 16 |  | > 16 | 0.03 (≈ 0.0232 µM) | 0.03 (≈ 0.0232 µM) | > 16 | 0.03 (≈ 0.0232 µM) | 0.125 (≈ 0.0969 µM) | 0.06 (≈ 0.0465 µM) | 0.015 (≈ 0.0116 µM) | 5
CNC(=O)C[C@@H]1NC(=O)c2csc(n2)-c2ccc(-c3nc(COC(=O)N(C)CCCC(=O)O)cs3)nc2-c2csc(n2)-c2csc(n2)C(C(O)c2ccccc2)NC(=O)CNC(=O)c2nc(sc2COC)[C@H](C(C)C)NC(=O)c2nc1sc2C (stereo partly specified) | 0.5 (≈ 0.399 µM) | > 16 | 0.5 (≈ 0.399 µM) | 2 (≈ 1.59 µM) | 0.5 (≈ 0.399 µM) | 0.5 (≈ 0.399 µM) | 8 (≈ 6.38 µM) | 0.25 (≈ 0.199 µM) | > 16 | > 16 |  | 
CNC(=O)C[C@@H]1NC(=O)c2csc(n2)-c2ccc(-c3nc(C(=O)NCC(O)CC(=O)O)cs3)nc2-c2csc(n2)-c2csc(n2)C(C(O)c2ccccc2)NC(=O)CNC(=O)c2nc(sc2COC)[C@H](C(C)C)NC(=O)c2nc1sc2C (stereo partly specified) | 0.25 (≈ 0.204 µM) | > 16 | 0.25 (≈ 0.204 µM) | 2 (≈ 1.63 µM) | 1 (≈ 0.815 µM) | 2 (≈ 1.63 µM) | > 16 | 0.25 (≈ 0.204 µM) | 1 (≈ 0.815 µM) | 2 (≈ 1.63 µM) |  | 
CNC(=O)C[C@@H]1NC(=O)c2csc(n2)-c2ccc(-c3nc(COC(=O)NCC(O)CC(=O)O)cs3)nc2-c2csc(n2)-c2csc(n2)C(C(O)c2ccccc2)NC(=O)CNC(=O)c2nc(sc2COC)[C@H](C(C)C)NC(=O)c2nc1sc2C (stereo partly specified) | 0.5 (≈ 0.398 µM) | > 16 | 1 (≈ 0.796 µM) | 2 (≈ 1.59 µM) | 1 (≈ 0.796 µM) | 2 (≈ 1.59 µM) | > 16 | 0.5 (≈ 0.398 µM) | 8 (≈ 6.37 µM) | 4 (≈ 3.18 µM) |  | 
CNC(=O)C[C@@H]1NC(=O)c2csc(n2)-c2ccc(-c3nc(COC(=O)N[C@H](C)C(=O)O)cs3)nc2-c2csc(n2)-c2csc(n2)C(C(O)c2ccccc2)NC(=O)CNC(=O)c2nc(sc2COC)[C@H](C(C)C)NC(=O)c2nc1sc2C (stereo partly specified) | 0.25 (≈ 0.204 µM) | > 16 | 1 (≈ 0.815 µM) | 1 (≈ 0.815 µM) | 0.5 (≈ 0.408 µM) | 2 (≈ 1.63 µM) | 16 (≈ 13 µM) | 0.5 (≈ 0.408 µM) | 2 (≈ 1.63 µM) | 2 (≈ 1.63 µM) |  | 
